The values that follow come from ChEMBL document CHEMBL3734716, “Labdane and Clerodane Diterpenoids from Colophospermum mopane” (2015).

≈ marks a conversion by molar mass, not a printed value. Calls of active or inactive are those of the source. The rule behind the calls is not given here. Where only a bound is given, the exact number is not on record here.

The subject of assay [1] is Klebsiella pneumoniae. Kind of assay: Antibacterial activity against Klebsiella pneumoniae ATCC 13883 after 24 hrs using p-iodonitrotetrazolium violet dye. Conditions: ATCC 13883, 24 h. The class given is functional. Summed up: (§1)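 Broth microdilution MIC. Compounds reconstituted in acetone at a 5 mg/mL starting concentration, then serially doubling-diluted in sterile distilled water. Inoculum approx. 1 × 10^6 CFU/mL. Plates sealed and incubated at 37 °C for 24 h. Growth read after adding p-iodonitrotetrazolium violet (0.4 mg/mL); purple-pink means growth. MIC taken as lowest concentration with no growth. Ciprofloxacin positive control (0.01 mg/mL); acetone solvent and culture controls.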

The subject of assay [2] is Escherichia coli. As to the kind of experiment: Antibacterial activity against Escherichia coli ATCC 8739 after 24 hrs using p-iodonitrotetrazolium violet dye. The assay is classed as functional. Conditions: ATCC 8739, 24 h. The method in brief:
as §1

Assay [3] has as its system Enterococcus faecalis. Kind of assay: Antibacterial activity against Enterococcus faecalis ATCC 29212 after 24 hrs using p-iodonitrotetrazolium violet dye. The class given is functional. Conditions: ATCC 29212, 24 h. The method in brief: as §1
Assay [4] has as its system Staphylococcus aureus. As to the kind of experiment: Antibacterial activity against Staphylococcus aureus ATCC 25923 after 24 hrs using p-iodonitrotetrazolium violet dye. The assay is classed as functional. Conditions: ATCC 25923, 24 h. The method in brief:
as §1

The species entered for assay [5] is Homo sapiens. As to the kind of experiment: Modulation of alpha1beta2gamma2S GABAA receptor (unknown origin) expressed in xenopus oocytes assessed as potentiation of GABA-induced chloride current by two-electrode voltage clamp method. The class given is cell-based. (In general: Two-electrode voltage clamp holds a large cell at a set potential and records current.)

With `C/C(=C\C(=O)O)CC[C@@]1(C)[C@H](C)CC[C@@]2(C)C(CO)=CCC[C@H]12` (relative stereo), the MIC (as a rule, the lowest concentration that inhibits growth of the organism) in assay [1] worked out at 93.8 µg/mL (≈ 293 µM); in assay [2], 125 µg/mL (≈ 390 µM); in assay [3], 125 µg/mL (≈ 390 µM); in assay [4], 62.5 µg/mL (≈ 195 µM). The result in assay [5] was inactive.

Take `C[C@H]1CC=C2[C@@H](CC[C@@H](O)C2(C)C)[C@]1(C)CCC1=CC(=O)OC1`: the MIC was found to be 62.5 µg/mL (≈ 196 µM) in assay [1], 125 µg/mL (≈ 393 µM) in assay [2], 62.5 µg/mL (≈ 196 µM) in assay [3] and 93.7 µg/mL (≈ 294 µM) in assay [4]. Moreover, the result in assay [5] was inactive.

As for `CC1=CCC[C@H]2[C@](C)(CC/C(C)=C/C(=O)O)[C@@H](C)CC[C@@]12C`, the MIC in assay [1] is 93.8 µg/mL (≈ 308 µM); in assay [2], 15.6 µg/mL (≈ 51.2 µM); in assay [3], 31.3 µg/mL (≈ 103 µM); in assay [4], 15.6 µg/mL (≈ 51.2 µM). Further, the result in assay [5] was inactive.

`C[C@H]1CC[C@H]2C(C)(C)CCC[C@]2(C)[C@@]1(O)CCC1=CC(=O)OC1`: the MIC in assay [1] was 62.5 µg/mL (≈ 195 µM); in assay [2], 250 µg/mL (≈ 780 µM); in assay [3] it was 125 µg/mL (≈ 390 µM); in assay [4], 125 µg/mL (≈ 390 µM). The result in assay [5] was inactive.

Turning to `C/C(=C\C(=O)O)CC[C@]1(C)[C@@H](C)CC[C@@]2(C)C(CO)=CCC[C@@H]12`, the MIC in assay [1] came out at 625 µg/mL (≈ 1950 µM); in assay [2], 125 µg/mL (≈ 390 µM); in assay [3] it was 62.5 µg/mL (≈ 195 µM); in assay [4], 62.5 µg/mL (≈ 195 µM). The outcome in assay [5] was inactive.

On to `C/C(=C\C(=O)O)CC[C@]1(C)[C@@H](C)CC[C@]2(C)[C@H]1CC[C@H]1O[C@]12C`, for which the MIC in assay [1] was 62.5 µg/mL (≈ 195 µM); in assay [2], more than 250 µg/mL; in assay [3], 62.5 µg/mL (≈ 195 µM); in assay [4], 62.5 µg/mL (≈ 195 µM). Moreover, the result in assay [5] was inactive.

With `C[C@H]1CC[C@H]2C(C)(C)CCC[C@]2(C)[C@@]12CC[C@](C)(CC(=O)O)O2`, the MIC amounted to 46.9 µg/mL (≈ 145 µM) in assay [1], 125 µg/mL (≈ 388 µM) in assay [2], 125 µg/mL (≈ 388 µM) in assay [3] and 62.5 µg/mL (≈ 194 µM) in assay [4]. Besides, in assay [5], the result was inactive.

Take `C[C@@H]1CC[C@@]2(C)[C@H](CC[C@@H]3O[C@@]32C)[C@@]1(C)CCC1=CC(=O)OC1`: in assay [5], the outcome was inactive.

For `O=C(O)c1cn(C2CC2)c2cc(N3CCNCC3)c(F)cc2c1=O` [CIPROFLOXACIN], the minimum inhibitory concentration (MIC) amounted to 0.078 µg/mL (≈ 0.235 µM) in assay [1], 0.156 µg/mL (≈ 0.471 µM) in assay [2], 0.156 µg/mL (≈ 0.471 µM) in assay [3] and 0.156 µg/mL (≈ 0.471 µM) in assay [4].

Turning to `C[C@H]1CC[C@H]2C(C)(C)[C@H](O)CC[C@]2(C)[C@@]12CC[C@@](C)(CCO)O2`, the minimum inhibitory concentration (MIC) in assay [1] came to 62.5 µg/mL (≈ 193 µM); in assay [2], 125 µg/mL (≈ 385 µM); in assay [3], 125 µg/mL (≈ 385 µM); in assay [4], 93.7 µg/mL (≈ 289 µM). In assay [5], the result was inactive.

Turning to `CC(=O)O[C@@H]1CC[C@@]2(C)[C@@H](CC[C@H](C)[C@]23CC[C@](C)(CC(=O)O)O3)C1(C)C`, the MIC turned out to be 62.5 µg/mL (≈ 164 µM) in assay [1], 125 µg/mL (≈ 328 µM) in assay [2], 62.5 µg/mL (≈ 164 µM) in assay [3] and 125 µg/mL (≈ 328 µM) in assay [4]. Moreover, the result in assay [5] was inactive.

On to `C[C@H]1CC[C@H]2C(C)(C)[C@H](O)CC[C@]2(C)[C@@]12CC[C@](C)(CC(=O)O)O2`, for which the MIC in assay [1] came out at 62.5 µg/mL (≈ 185 µM); in assay [2], 125 µg/mL (≈ 369 µM); in assay [3], 62.5 µg/mL (≈ 185 µM); in assay [4], 125 µg/mL (≈ 369 µM). In assay [5], the outcome was inactive.
